Measured values published in ChEMBL document CHEMBL3526009, “Breast cancer resistance protein (ABCG2) determines distribution of genistein phase II metabolites: reevaluation of the roles of ABCG2 in the disposition of genistein” (Drug Metab Dispos, 2012).

How the values were obtained:
[1] = Stability in potassium phosphate buffer at pH 7.4 up to 4 hrs; assay type: physicochemical; details: pH 7.4, 4 h
Outline: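 Negative control run under the blood-incubation conditions but in 50 mM potassium phosphate buffer, pH 7.4, instead of blood. Genistein glucuronides (G-7-G plus G-4′-G, with aglycone) or sulfates (G-7-S plus G-4′-S, with aglycone) held at 37°C in a shaking water bath up to 4 h. Sampled at 0, 60, 120 and 240 min and read by UPLC-MS/MS.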

Blood = assay: Stability in Wistar rat blood at 3 uM up to 4 hrs by UPLC-MS/MS analysis; assay type: ADME, tissue-based
Outline: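 Genistein glucuronide mixture (G-7-G plus G-4′-G, 3 μM) with 3.8 μM genistein incubated in fresh rat whole blood, 37°C shaking water bath. Sampled at 0, 60, 120 and 240 min. Reaction stopped with acetonitrile containing daidzein internal standard. Genistein and conjugates quantified by UPLC-MS/MS using multiple reaction monitoring. n = 3.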

[2] = Biliary excretion in BCRP-/- mouse treated with genistein measured after 2.5 hrs post intestinal perfusion by UPLC-MS/MS analysis; assay type: ADME, Bile; details: in vivo, other
Outline: (§1)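 Gallbladder bile taken after 2.5 h of simultaneous small intestine/colon perfusion with 10 μM genistein (HBSS pH 7.4, 0.191 ml/min) in FVB or Bcrp1(−/−) mice (n = 4). Bile diluted 20-fold in HBSS, daidzein internal standard in acetonitrile added, dried and reconstituted. Genistein and conjugates quantified by UPLC-MS/MS.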

[3] = Biliary excretion in wild-type FVB mouse treated with genistein measured after 2.5 hrs post intestinal perfusion by UPLC-MS/MS analysis; assay type: ADME, Bile; details: in vivo, other; outline: as §1

Stability [1]: Stable | Stability (Blood): Stable | Drug excretion [2]: metabolite_detected | Drug excretion [3]: metabolite_detected
SMILES: O=C(O)[C@H]1O[C@@H](Oc2cc(O)c3c(=O)c(-c4ccc(O)cc4)coc3c2)[C@H](O)[C@@H](O)[C@@H]1O
